In ChEMBL document CHEMBL4477211, “Synthesis and Investigation of Tetrahydro-β-carboline Derivatives as Inhibitors of the Breast Cancer Resistance Protein (ABCG2)” (J Med Chem, 2016):

What was measured:
[1] = Solubility in pH 7.4 Krebs-HEPES buffer assessed as absorbance value at 10 uM after 2 hrs by UV-visible spectrophotometric analysis relative to control; format: physicochemical; conditions: pH 7.4, 2 h
Method in brief: (§1)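 10 µM test solutions prepared from DMSO stocks as for the Hoechst 33342 assay, in Krebs-HEPES pH 7.4. Absorbance at an absorption peak maximum recorded every 120 s for 2 h at room temperature by UV/visible spectrophotometer.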

ABCB1 = ABCB1 (Homo sapiens, UniProt P08183); assay: Inhibition of ABCB1 in human A2780/ADR cells assessed as reduction in calcein AM efflux at 10 uM pre-incubated for 30 mins before calcein AM addition and measured for 60 mins by microplate reader analysis relative to control; format: cell-based; conditions: probe calcein AM
Sequence of ABCB1 (P08183 whole entry): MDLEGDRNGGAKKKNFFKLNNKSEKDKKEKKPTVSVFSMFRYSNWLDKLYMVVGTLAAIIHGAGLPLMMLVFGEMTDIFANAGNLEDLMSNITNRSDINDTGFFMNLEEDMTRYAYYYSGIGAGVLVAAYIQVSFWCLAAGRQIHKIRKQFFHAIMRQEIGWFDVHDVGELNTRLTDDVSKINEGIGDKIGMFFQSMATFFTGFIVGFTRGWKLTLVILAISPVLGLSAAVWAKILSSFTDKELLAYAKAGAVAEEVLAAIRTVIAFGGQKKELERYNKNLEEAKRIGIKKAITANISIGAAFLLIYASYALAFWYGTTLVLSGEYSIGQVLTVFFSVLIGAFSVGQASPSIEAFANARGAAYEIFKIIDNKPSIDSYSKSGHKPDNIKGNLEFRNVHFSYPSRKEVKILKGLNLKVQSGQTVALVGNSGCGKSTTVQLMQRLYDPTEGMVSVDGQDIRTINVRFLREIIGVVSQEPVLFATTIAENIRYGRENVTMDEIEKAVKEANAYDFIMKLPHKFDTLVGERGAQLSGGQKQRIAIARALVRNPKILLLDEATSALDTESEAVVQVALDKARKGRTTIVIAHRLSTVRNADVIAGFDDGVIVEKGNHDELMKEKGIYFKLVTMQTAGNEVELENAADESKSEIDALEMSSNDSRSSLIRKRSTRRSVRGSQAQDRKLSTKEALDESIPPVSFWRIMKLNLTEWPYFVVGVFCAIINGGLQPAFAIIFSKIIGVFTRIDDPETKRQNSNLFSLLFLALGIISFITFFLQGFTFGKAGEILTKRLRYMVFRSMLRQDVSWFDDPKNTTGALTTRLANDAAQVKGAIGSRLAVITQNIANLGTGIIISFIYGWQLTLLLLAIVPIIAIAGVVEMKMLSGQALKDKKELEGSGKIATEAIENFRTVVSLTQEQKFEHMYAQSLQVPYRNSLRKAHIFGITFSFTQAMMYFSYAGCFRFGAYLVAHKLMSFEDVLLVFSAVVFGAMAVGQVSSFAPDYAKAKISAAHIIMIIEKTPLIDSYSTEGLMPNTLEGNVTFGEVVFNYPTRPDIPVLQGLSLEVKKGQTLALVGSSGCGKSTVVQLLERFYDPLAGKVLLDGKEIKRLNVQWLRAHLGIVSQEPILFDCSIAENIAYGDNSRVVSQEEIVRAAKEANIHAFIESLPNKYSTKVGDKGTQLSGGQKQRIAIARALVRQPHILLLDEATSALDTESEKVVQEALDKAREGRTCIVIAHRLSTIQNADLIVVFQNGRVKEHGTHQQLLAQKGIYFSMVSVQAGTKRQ
Method in brief: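 Compound at 10 µM pre-incubated 30 min at 37 °C. Calcein AM added from 3.125 µM solution. Fluorescence (ex 485/em 520 nm) read every 60 s for 60 min.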

[2] = molecular target: T1, Broad substrate specificity ATP-binding cassette transporter ABCG2 (Homo sapiens, UniProt Q9UNQ0); assay: Inhibition of human ABCG2 expressed in MDCK2 cells assessed as reduction in Hoechst 33342 efflux pre-incubated for 30 mins before Hoechst 33342 addition and measured for 120 mins by microplate reader analysis; format: cell-based; conditions: read-out: IC50
T1 sequence (Q9UNQ0 whole entry): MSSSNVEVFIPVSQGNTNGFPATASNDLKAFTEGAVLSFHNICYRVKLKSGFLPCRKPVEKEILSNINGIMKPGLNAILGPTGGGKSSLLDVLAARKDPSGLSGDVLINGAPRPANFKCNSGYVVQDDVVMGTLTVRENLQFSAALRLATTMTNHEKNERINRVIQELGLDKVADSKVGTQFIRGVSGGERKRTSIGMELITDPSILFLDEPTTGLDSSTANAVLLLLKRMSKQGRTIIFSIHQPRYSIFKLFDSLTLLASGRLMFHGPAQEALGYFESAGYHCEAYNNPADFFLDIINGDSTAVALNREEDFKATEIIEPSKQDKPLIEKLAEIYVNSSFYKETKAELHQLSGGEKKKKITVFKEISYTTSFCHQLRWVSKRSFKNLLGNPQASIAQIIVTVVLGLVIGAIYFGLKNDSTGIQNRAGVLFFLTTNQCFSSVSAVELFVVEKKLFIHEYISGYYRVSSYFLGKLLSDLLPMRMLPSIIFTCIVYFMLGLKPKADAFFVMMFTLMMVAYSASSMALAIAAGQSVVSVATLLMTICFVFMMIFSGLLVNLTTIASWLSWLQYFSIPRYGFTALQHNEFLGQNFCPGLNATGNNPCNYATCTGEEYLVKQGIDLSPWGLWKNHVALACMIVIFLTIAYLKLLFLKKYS
Method in brief: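 Compound dilutions up to 10 µM (from 10 mM DMSO stocks) pre-incubated 30 min at 37 °C. Hoechst 33342 then added from 6 µM solution. Fluorescence (ex 355/em 460 nm) read each 60 s over 120 min.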

[3] = molecular target: T1, Broad substrate specificity ATP-binding cassette transporter ABCG2; assay: Inhibition of human ABCG2 expressed in baculovirus infected Sf9 cell membrane assessed as inhibition of vanadate sensitive basal ATPase activity after 20 mins by colorimetric method
Method in brief: (§2)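 Cholesterol-loaded membranes from Sf9 cells infected with baculovirus carrying human wild-type ABCG2; 10 µg protein per reaction. Buffer: 40 mM MOPS-Tris pH 7.0, 50 mM KCl, 2 mM DTT, 0.5 mM EGTA-Tris, 5 mM azide, 1 mM ouabain. Started with 3.3 mM MgATP, 20 min at 37 °C, stopped with SDS. Pi measured by molybdate/ascorbate colour at 880 nm against K2HPO4 standard.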

[4] = Solubility in pH 7.4 Krebs-HEPES buffer at 10 uM after 2 hrs by UV-visible spectrophotometric analysis; format: physicochemical; conditions: pH 7.4, 2 h; method in brief: as §1
[5] = molecular target: T1, Broad substrate specificity ATP-binding cassette transporter ABCG2; assay: Inhibition of human ABCG2 expressed in MDCK2 cells assessed as reduction in pheophorbide A efflux pre-incubated for 30 mins before pheophorbide A addition and measured for 120 mins by flow cytometry; conditions: read-out: IC50
[6] = Ratio of GI50 for wild-type MDCK2 cells to IC50 for human ABCG2 expressed in MDCK2 cells
[7] = Cytotoxicity against wild-type MDCK2 cells assessed as reduction in cell viability after 72 hrs by MTT assay; format: cell-based, Canis lupus familiaris; conditions: dog, wild-type MDCK2 (MDCK-II) cells
Method in brief: (§3)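 MDCK II cells retrovirally transfected with human ABCG2-GFP cDNA, and wild-type MDCK II, in DMEM with 10% FBS. Seeded at 3 x 10^3 cells/well and attached 6 h at 37 °C, 5% CO2. Compounds up to 100 µM for 72 h. Controls were 10% DMSO and medium. MTT (5 mg/ml) added for 1 h, read at 570 nm minus 690 nm. Data normalised; GI50 from variable-slope sigmoidal fit.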

[8] = Cytotoxicity against MDCK2 cells expressing human ABCG2 assessed as reduction in cell viability after 72 hrs by MTT assay; format: ADME, cell-based, Canis lupus familiaris; conditions: dog, MDCK2 (MDCK-II) cells expressing human ABCG2; method in brief: as §3
[9] = molecular target: T1, Broad substrate specificity ATP-binding cassette transporter ABCG2; assay: Reversal of human ABCG2-mediated resistance to SN-38 in human ABCG2 expressed MDCK2 cells assessed as reduction in SN-38 GI50 after 72 hrs by MTT assay
ABCG2 = molecular target: T2, ABCG2 (Homo sapiens, UniProt Q9UNQ0); assay: Ratio of IC50 for human ABCG2 expressed in baculovirus infected Sf9 cell membrane assessed as inhibition of vanadate sensitive quercetin-stimulated ATPase activity to IC50 for human ABCG2 expressed in baculovirus infected Sf9 cell membrane assessed as inhibition of vanadate sensitive basal ATPase activity; conditions: read-out: Ratio IC50
T2 sequence (Q9UNQ0 whole entry): T1 sequence (Q9UNQ0 whole entry)

[10] = molecular target: T1, Broad substrate specificity ATP-binding cassette transporter ABCG2; assay: Inhibition of human ABCG2 expressed in baculovirus infected Sf9 cell membrane assessed as inhibition of vanadate sensitive ATPase activity at 1 uM after 20 mins by colorimetric method; conditions: sf9, 20 min
[11] = molecular target: T1, Broad substrate specificity ATP-binding cassette transporter ABCG2; assay: Inhibition of human ABCG2 expressed in baculovirus infected Sf9 cell membrane assessed as inhibition of vanadate sensitive quercetin-stimulated ATPase activity after 20 mins by colorimetric method; method in brief: as §2
[12] = Ratio of GI50 for MDCK2 cells expressing human ABCG2 to IC50 for human ABCG2 expressed in MDCK2 cells
[13] = Solubility in pH 7.4 Krebs-HEPES buffer assessed as compound precipitation at 10 uM after 2 hrs by UV-visible spectrophotometric analysis; format: physicochemical; conditions: pH 7.4, 2 h; method in brief: as §1

SMILES | Activity [1] | inhibition at 1 h, 10 µM (ABCB1) | IC50 [2] | IC50 [3] | solubility [4] | IC50 [5] | Ratio [6] | GI50 at 72 h [7] | GI50 at 72 h [8] | Activity [9] | selectivity ratio (ABCG2) | inhibition (INH) [10] | IC50 [11] | Ratio [12] | Activity [13]
O=C(c1ccccc1)N1CCc2c([nH]c3ccccc23)C1c1ccccc1Cl (centres undefined) | 40% | < 25% | > 10000 nM | – | – | – | – | – | – | – | – | – | – | – | –
COc1ccc(C(=O)N2CCc3c([nH]c4ccccc34)C2c2ccc(Cl)c(Cl)c2)cc1 (centres undefined) | – | < 25% | 233 nM | 26 nM | Soluble | 237 nM | <=20 | 4830 nM | 4670 nM | Dose-dependent effect | 11 | Active | 285 nM | <=20 | –
O=C(c1ccccc1)N1CCc2c([nH]c3ccccc23)C1c1ccc(Cl)c(Cl)c1 (centres undefined) | – | < 25% | 328 nM | 31 nM | – | 365 nM | <=20 | 7290 nM | 6950 nM | Dose-dependent effect | 8.4 | Active | 262 nM | <=20 | –
O=C(c1ccccc1)N1CCc2c([nH]c3ccccc23)C1c1ccccc1Br (centres undefined) | 40% | < 25% | > 10000 nM | – | – | – | – | – | – | – | – | – | – | – | –
O=C(c1ccccc1)N1CCc2c([nH]c3ccccc23)C1c1cccc([N+](=O)[O-])c1 (centres undefined) | – | < 25% | > 10000 nM | – | – | – | – | – | – | – | – | – | – | – | 80%
O=C(c1ccccc1)N1CCc2c([nH]c3ccccc23)C1c1ccc(C(F)(F)F)cc1 (centres undefined) | – | < 25% | > 10000 nM | – | – | – | – | – | – | – | – | – | – | – | 80%
O=C(c1ccccc1)N1CCc2c([nH]c3ccccc23)C1c1ccc(Cl)cc1 (centres undefined) | – | < 25% | 741 nM | 60 nM | – | 784 nM | 20 - 30 | 16400 nM | 18100 nM | Dose-dependent effect | 9.3 | Active | 560 nM | 20 - 30 | –
